Broadly, the inhibition is the relative decrease from the control value, in per cent. The term clearance denotes the rate of elimination divided by the concentration. A word on the AUC: it is concentration integrated over time. A low value points to low exposure. One may read the IC50 as the concentration that gives 50% inhibition. For orientation: logD means lipophilicity at a set pH, counting ionised and neutral species.

The structures appear in SMILES notation.

This note sets out measurements from ChEMBL document CHEMBL5678813, “Optimization of a novel series of N-phenylindoline-5-sulfonamide-based acyl CoA:monoacylglycerol acyltransferase-2 inhibitors: Mitigation of CYP3A4 time-dependent inhibition and phototoxic liabilities” (Bioorg Med Chem, 2015).

For one data set, the target named is CYP2C9 (Homo sapiens, UniProt P11712). As to the kind of experiment: Reversible inhibition of CYP2C9 in human liver microsomes using tolbutamide as substrate at 10 uM incubated for 10 mins by LC/MS/MS analysis relative to control. The note with it: probe tolbutamide. The data set is classed as ADME, Microsome. The procedure, abridged: (§1)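 Human liver microsomes at 0.1 mg/mL incubated 10 min at 37 °C with isoform-specific substrate and 10 µM test compound. Pairs: 1A2 tacrine/1-hydroxytacrine; 2C8 paclitaxel/6α-hydroxypaclitaxel; 2C9 tolbutamide/4-hydroxytolbutamide; 2D6 dextromethorphan/dextrorphan; 3A4 midazolam/1'-hydroxymidazolam. Stopped with acetonitrile/water; metabolite measured by LC/MS/MS.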
A general note: Liver microsomes are a subcellular fraction often used to study metabolism.

The nature of data set [1]: Permeability of compound at pH 7.4 by PAMPA assay. The data set is classed as ADME. The note with it: read-out: permeability. The procedure, abridged: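 Passive permeability measured by PAMPA at pH 7.4.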
Data set [2] in a line: Total clearance in mouse at 0.1 mg/kg, iv administered as cassette dose by LC/MS/MS analysis. In kind it is ADME, organism-based. The conditions noted are these: in vivo. The procedure, abridged: (§2)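 Non-fasted mice dosed by cassette, iv 0.1 mg/kg or po 1 mg/kg suspended in 0.5% methylcellulose aqueous solution; plasma obtained from blood by centrifugation, deproteinized with acetonitrile, and compound concentrations measured by LC/MS/MS.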

A further data set has as its system Mus musculus. As to the kind of experiment: In vivo inhibition of MGAT2 in olive oil-induced C57BL/6J mouse model of hypertriglyceridemia assessed as reduction in plasma chylomicron triglyceride level preadministered orally with compound for 6 hrs followed by Pluronic F127 addition for 30 mins and further treated with olive oil for 4 hrs by automatic analyzer. In kind it is functional. The note with it: dose 0.3-3 mg/kg, route po, time 10.5 hrs. The procedure, abridged: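 Male C57BL/6J mice (20–25 g) fasted overnight and dosed orally at 0.3, 1 or 3 mg/kg. Olive oil (8 mL/kg po) or water given 6 h later, with Pluronic F127 500 mg/kg i.p. 30 min before oil. Tail-vein plasma taken at 0, 2 and 4 h and TG measured by automatic analyzer. CM/TG = oil-group TG minus water-group TG; AUC over 4 h; n = 5, mean ± SD; Williams' test vs vehicle.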

A further data set deals with NIH3T3. As to the kind of experiment: Cytotoxicity against BALB/c mouse 3T3 cells assessed as reduction in cell viability at 6.25 uM incubated for 1 hrs in absence of UV irradiation by Celltiter-Glo assay relative to control. In kind it is toxicity, cell-based. The conditions noted are these: nih3t3, 1 h. The method, boiled down: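 BALB/c 3T3 cells seeded at 2.5 × 10^3 cells/well and grown 1 day. Compound at 6.25 µM in EBSS with 1 mM HEPES, preincubated 1 h. Plate kept dark (–UV) while the paired plate was irradiated. Medium replaced, cultured 24 h more. Viability read as cellular ATP by CellTiter-Glo, % of 1% DMSO control; n = 3, mean ± SD.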
On the technique in general: ATP-based viability assays read luminescence as a measure of living cells.

Data set [3] in a line: AUC in mouse at 1 mg/kg, po administered as cassette dose by LC/MS/MS analysis. In kind it is ADME, organism-based. The note with it: in vivo. The procedure, abridged: as §2
The target of data set [4] is T1, Diacylglycerol O-acyltransferase 1 (Homo sapiens, UniProt O75907).
T1 sequence (O75907 whole entry): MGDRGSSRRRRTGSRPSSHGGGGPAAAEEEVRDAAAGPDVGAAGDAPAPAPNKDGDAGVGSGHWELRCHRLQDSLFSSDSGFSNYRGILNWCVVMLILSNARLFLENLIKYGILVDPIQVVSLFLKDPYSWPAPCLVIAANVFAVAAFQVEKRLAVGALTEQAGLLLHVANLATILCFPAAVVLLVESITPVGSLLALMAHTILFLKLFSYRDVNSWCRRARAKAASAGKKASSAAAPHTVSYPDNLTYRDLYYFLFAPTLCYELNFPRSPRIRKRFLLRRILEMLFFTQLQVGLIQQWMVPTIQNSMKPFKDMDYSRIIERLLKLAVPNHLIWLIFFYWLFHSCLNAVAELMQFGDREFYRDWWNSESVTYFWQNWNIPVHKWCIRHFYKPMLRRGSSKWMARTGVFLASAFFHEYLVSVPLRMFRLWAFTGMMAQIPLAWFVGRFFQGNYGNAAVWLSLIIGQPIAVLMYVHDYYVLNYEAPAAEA
As to the kind of experiment: Inhibition of N-terminal FLAG-tagged full-length human DGAT1 expressed in recombinant baculovirus infected Sf21 cells using [1-14C]-oleoyl-CoA and 1,2-dioleoyl-glycerol as substrate incubated for 40 mins by TLC analysis. The method, boiled down: (§3)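 Membranes from baculovirus-infected Sf-21 cells, each enzyme at 30 µg/mL, incubated with 5 µM [1-14C]-oleoyl-CoA and 40 µM 1,2-dioleoyl-glycerol for 40 min at 32 °C. Lipids extracted by modified Bligh & Dyer, resolved on silica TLC, and radioactivity incorporated into lipids quantified.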

Data set [5] can be described thus: 1-Octanol/aqueous buffer partition coefficient, logD of the compound at pH 7.4 by HPLC analysis. The data set is classed as physicochemical.
In data set [6] the target is T2, Diacylglycerol O-acyltransferase 2 (Homo sapiens, UniProt Q96PD7).
T2 sequence (Q96PD7 whole entry): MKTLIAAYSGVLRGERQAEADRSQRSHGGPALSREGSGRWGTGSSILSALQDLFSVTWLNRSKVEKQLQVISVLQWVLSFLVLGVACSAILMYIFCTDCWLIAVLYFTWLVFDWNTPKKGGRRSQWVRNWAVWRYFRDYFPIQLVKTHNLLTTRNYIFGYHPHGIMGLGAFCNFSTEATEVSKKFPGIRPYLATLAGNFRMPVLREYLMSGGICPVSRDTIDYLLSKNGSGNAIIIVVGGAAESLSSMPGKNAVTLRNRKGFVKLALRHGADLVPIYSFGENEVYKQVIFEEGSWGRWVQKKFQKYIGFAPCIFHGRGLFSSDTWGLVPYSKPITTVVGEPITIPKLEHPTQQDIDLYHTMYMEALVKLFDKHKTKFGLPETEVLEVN
As to the kind of experiment: Inhibition of N-terminal FLAG-tagged full-length human DGAT2 expressed in recombinant baculovirus infected Sf21 cells using [1-14C]-oleoyl-CoA and 1,2-dioleoyl-glycerol as substrate incubated for 40 mins by TLC analysis. The procedure, abridged:
as §3

The target in another data set is T3, CYP1A2 (Homo sapiens, UniProt P05177).
T3 sequence (P05177 whole entry): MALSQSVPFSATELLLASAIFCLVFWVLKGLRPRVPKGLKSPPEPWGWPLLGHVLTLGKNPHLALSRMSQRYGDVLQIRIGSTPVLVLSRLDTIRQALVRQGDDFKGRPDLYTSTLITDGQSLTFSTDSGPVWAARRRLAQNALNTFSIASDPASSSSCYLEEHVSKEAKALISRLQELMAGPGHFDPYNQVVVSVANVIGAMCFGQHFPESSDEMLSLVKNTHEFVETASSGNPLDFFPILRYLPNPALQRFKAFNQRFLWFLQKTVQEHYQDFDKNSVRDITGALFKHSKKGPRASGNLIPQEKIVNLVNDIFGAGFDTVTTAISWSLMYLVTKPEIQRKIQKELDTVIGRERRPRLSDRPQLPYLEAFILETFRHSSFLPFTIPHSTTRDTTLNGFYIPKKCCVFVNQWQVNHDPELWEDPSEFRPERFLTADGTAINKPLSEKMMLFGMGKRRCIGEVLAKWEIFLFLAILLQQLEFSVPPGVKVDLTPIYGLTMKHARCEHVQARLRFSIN
As to the kind of experiment: Reversible inhibition of CYP1A2 in human liver microsomes using tacrine as substrate at 10 uM incubated for 10 mins by LC/MS/MS analysis relative to control. In kind it is ADME, Microsome. The conditions noted are these: probe tacrine. The method, boiled down: as §1

Sequence of CYP2C9 (P11712 whole entry, canonical isoform): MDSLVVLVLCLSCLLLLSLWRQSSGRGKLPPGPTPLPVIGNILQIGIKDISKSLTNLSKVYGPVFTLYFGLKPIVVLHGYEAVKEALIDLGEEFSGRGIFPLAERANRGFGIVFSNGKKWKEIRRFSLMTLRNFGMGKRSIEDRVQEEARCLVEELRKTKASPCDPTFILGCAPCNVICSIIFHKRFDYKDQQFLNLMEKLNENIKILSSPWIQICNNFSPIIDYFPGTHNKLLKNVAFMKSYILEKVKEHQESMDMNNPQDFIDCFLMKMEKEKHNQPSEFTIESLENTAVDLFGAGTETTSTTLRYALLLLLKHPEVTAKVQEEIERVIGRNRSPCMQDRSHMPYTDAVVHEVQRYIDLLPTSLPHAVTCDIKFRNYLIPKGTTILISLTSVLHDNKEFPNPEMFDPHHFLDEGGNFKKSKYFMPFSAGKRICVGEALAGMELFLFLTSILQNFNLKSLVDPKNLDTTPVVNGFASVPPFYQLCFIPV

With `Cn1nc(C(F)(F)F)cc1-c1cnc(N2CCc3cc(S(=O)(=O)Nc4c(F)cc(Cl)cc4F)cc(N4CCCC4=O)c32)nc1` [TP-020], the inhibition at 10 min, 10 µM on CYP2C9 was 17%; on CYP1A2 it was less than 10%. Further, the Papp in [1] worked out at 16.6 ×10⁻⁶ cm/s. The compound also showed a clearance in [2] of 3.42 mL/min/kg. Besides, the inhibition result in the data set with Mus musculus is “Dose-Dependent Effect”. In addition, the Activity in the data set on NIH3T3 is on record as 99%. In addition, in data set [3], the area under the curve (AUC) was 2440 ng·h/mL. For the same compound, the half-maximal inhibitory concentration (IC50) in [4] and in data set [6] was more than 10 µM in each case. This compound showed a log distribution coefficient (logD) in data set [5] of 2.8.
